For assay [1], the system named is Helicobacter pylori. Description: Evaluated for antimicrobial activity against Helicobacter pylori. It is filed as functional. The procedure, abridged:
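Agar dilution. Test strain precultured on Brucella agar with 3% horse serum and 2% starch, 37 °C, 3 days. Suspended in buffered saline to McFarland no. 1, diluted 10²-fold, then spotted by multipoint replicator onto Brucella agar plus 7% lysed horse blood carrying serial 2-fold drug dilutions. Incubated 37 °C, 3 days, 10% CO₂. MIC taken as lowest concentration stopping macroscopic colonial growth.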

The next assay concerns Rattus norvegicus. Description: inhibition of histamine stimulated gastric secretion in lumen perfused stomach of anesthetized rats at 1 mg/kg intravenously. It is filed as functional. The note with it: route intravenous. A digest of the protocol: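 Abdomen opened; gastric lumen perfused with saline throughout. Secretion stimulated by iv histamine infusion, 3 mg/kg/h. Perfusate acid titrated with 25 mM NaOH by autotitrator. n = 2.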

For a further assay, the species on record is Cavia porcellus. The assay is described as follows: inhibition of the histamine stimulated […] response in the isolated guinea pig right atrium at 1x 10 e-6 g/mL. It is filed as functional, Cardiac atrium. A digest of the protocol: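 Isolated atrium; beating rate and contraction amplitude recorded via transducer and polygraph. Histamine hydrochloride 1 × 10^-6 g/mL added to bath and rate increase measured. Percent inhibition from histamine-induced rate increases before versus 30 min after compound.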

The test system of assay [2] is Helicobacter pylori. The assay is described as follows: minimum inhibitory concentration was determined against Helicobacter pylori. the value in parentheses is range. It is filed as functional, organism-based. The procedure, abridged:
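Agar dilution. Test strain precultured on Brucella agar with 3% horse serum and 2% starch, 37 °C, 3 days. Suspended in buffered saline to McFarland no. 1, diluted 10²-fold, then spotted by multipoint replicator onto Brucella agar plus 7% lysed horse blood carrying serial 2-fold drug dilutions. Incubated 37 °C, 3 days, 10% CO₂. MIC taken as lowest concentration stopping macroscopic colonial growth. Mean and range from 10 strains (8001, 8003, 8004, 8007, 8008, 8009, 8011, 9005, FP1530, FP1532).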

The values below come from ChEMBL document CHEMBL1130326, “Anti-Helicobacter pylori agents. 1. 2-(Alkylguanidino)-4-furylthiazoles and related compounds” (1997).

≈ marks a conversion by molar mass, not a printed value. A value given as a limit tells only on which side of the number the result lay.

As usually defined, the MIC is the least concentration at which growth counts as inhibited. The inhibition in vivo is the drop in the measured response relative to a control, in per cent. The low end stands for a response near the control, the high end for a response far below the control. For orientation: Inhibition means how much of the control response was suppressed. Higher therefore signals strong suppression. `C/N=C(\N)Nc1nc(-c2ccc(CNC(C)=O)o2)cs1` yielded an MIC against Helicobacter pylori [1] of 12.5 µg/mL (≈ 42.6 µM). In the assay on Rattus norvegicus, this compound gave an inhibition in vivo at 1 mg/kg of 24%. This compound registered an Inhibition in the assay filed under Cavia porcellus of 25%.
In the assay with Helicobacter pylori [1], `CCC/N=C(\N)Nc1nc(-c2ccc(CNC(C)=O)o2)cs1` returned a minimal inhibitory concentration (MIC) of 1.67 µg/mL (≈ 5.2 µM). In addition, the inhibition in vivo at 1 mg/kg with Rattus norvegicus is 97%. This compound also registered an Inhibition in the assay listed under Cavia porcellus of 81%.
The corresponding values for `CCCCNC(=O)Nc1nc(-c2ccc(CNC(C)=O)o2)cs1` are greater than 100 µg/mL, 9% and 0%.
In the assay on Helicobacter pylori [1], `CC(=O)NCc1ccc(-c2csc(NC3=NCCN3)n2)o1` displayed an MIC greater than 100 µg/mL. Moreover, in the assay with Rattus norvegicus, the inhibition in vivo at 1 mg/kg is 18%. Further, in the assay listed under Cavia porcellus, the Inhibition turned out to be 8%.
Turning to `CC(=O)NCc1ccc(-c2csc(N/C(N)=N/C(C)C)n2)o1`, the minimal inhibitory concentration (MIC) against Helicobacter pylori [1] stood at 2.9 µg/mL (≈ 9.02 µM). Besides, the inhibition in vivo at 1 mg/kg in the assay with Rattus norvegicus is 32%. The same compound gave an Inhibition in the assay filed under Cavia porcellus of 27%.
Consider `CCCCCC/N=C(\N)Nc1nc(-c2ccc(CNC(C)=O)o2)cs1`, for which, in the assay on Helicobacter pylori [1], the MIC was 0.11 µg/mL (≈ 0.303 µM). Testing at 1 mg/kg with Rattus norvegicus gave an inhibition in vivo of 44%. The Inhibition in the assay filed under Cavia porcellus stood at 79%.
The matching figures for `CC(=O)NCc1ccc(-c2nc(N=C(N)N)sc2C)o1`: 76 µg/mL (≈ 259 µM), 3% and 10%.
Regarding BISMUTH SUBCITRATE, the minimum inhibitory concentration (MIC) in the assay with Helicobacter pylori [2] stood at 18 µg/mL.
Consider `CN/C(=N\CCSCc1nc[nH]c1C)NC#N` [CIMETIDINE], for which, in the assay with Helicobacter pylori [1], inhibition of growth (MIC) required 1130 µg/mL (≈ 4480 µM). This compound also returned an inhibition in vivo at 1 mg/kg with Rattus norvegicus of 53%. The same compound showed an Inhibition in the assay listed under Cavia porcellus of 43%.
In the assay with Helicobacter pylori [1], `CC/N=C(\N)Nc1nc(-c2ccc(CNC(C)=O)o2)cs1` registered an MIC of 3.13 µg/mL (≈ 10.2 µM). In addition, in the assay with Rattus norvegicus, the inhibition in vivo at 1 mg/kg turned out to be 79%. Also, in the assay listed under Cavia porcellus, the Inhibition came out at 51%.
On to `Cc1ncc([N+](=O)[O-])n1CCO` [METRONIDAZOLE], for which, in the assay on Helicobacter pylori [1], the MIC is 5.4 µg/mL (≈ 31.6 µM).
In the assay with Helicobacter pylori [1], `CCCC/N=C(\N)Nc1nc(-c2ccc(CNC(C)=O)o2)cs1` came in with an MIC of 0.21 µg/mL (≈ 0.626 µM). In the assay on Rattus norvegicus, this compound showed an inhibition in vivo at 1 mg/kg of 45%. This compound came in with an Inhibition in the assay listed under Cavia porcellus of 78%.
The compound `CC(=O)NCc1ccc(-c2csc(/N=C(\N)S)n2)o1` registered an MIC in the assay with Helicobacter pylori [1] greater than 200 µg/mL. The same compound displayed an inhibition in vivo at 1 mg/kg in the assay with Rattus norvegicus of 11%. The compound also gave an Inhibition in the assay filed under Cavia porcellus of 0%.
The corresponding values for `CC(=O)NCc1ccc(-c2csc(CN(C)C)n2)o1` are greater than 200 µg/mL, 4% and 6%.
